Screening data as filed in PubChem.
An excerpt weighted towards active compounds, which were near 3.7% of everything screened.
hERG rescue – compounds protecting human hERG from proarrhythmic drug block; 310,000 tested, 0.51% active; activation (rescue from dofetilide block), less the hit threshold, % at 10 µM; Q12809; CHO-hERG, FluxOR thallium flux, dofetilide IC70 present; AID 1511;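 active = activation above the mean of controls blocked by dofetilide plus 5 SD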;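 also: thallium influx through hERG after potassium depolarization seen as dye fluorescence rise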
Target sequence (Q12809 whole entry, looked up): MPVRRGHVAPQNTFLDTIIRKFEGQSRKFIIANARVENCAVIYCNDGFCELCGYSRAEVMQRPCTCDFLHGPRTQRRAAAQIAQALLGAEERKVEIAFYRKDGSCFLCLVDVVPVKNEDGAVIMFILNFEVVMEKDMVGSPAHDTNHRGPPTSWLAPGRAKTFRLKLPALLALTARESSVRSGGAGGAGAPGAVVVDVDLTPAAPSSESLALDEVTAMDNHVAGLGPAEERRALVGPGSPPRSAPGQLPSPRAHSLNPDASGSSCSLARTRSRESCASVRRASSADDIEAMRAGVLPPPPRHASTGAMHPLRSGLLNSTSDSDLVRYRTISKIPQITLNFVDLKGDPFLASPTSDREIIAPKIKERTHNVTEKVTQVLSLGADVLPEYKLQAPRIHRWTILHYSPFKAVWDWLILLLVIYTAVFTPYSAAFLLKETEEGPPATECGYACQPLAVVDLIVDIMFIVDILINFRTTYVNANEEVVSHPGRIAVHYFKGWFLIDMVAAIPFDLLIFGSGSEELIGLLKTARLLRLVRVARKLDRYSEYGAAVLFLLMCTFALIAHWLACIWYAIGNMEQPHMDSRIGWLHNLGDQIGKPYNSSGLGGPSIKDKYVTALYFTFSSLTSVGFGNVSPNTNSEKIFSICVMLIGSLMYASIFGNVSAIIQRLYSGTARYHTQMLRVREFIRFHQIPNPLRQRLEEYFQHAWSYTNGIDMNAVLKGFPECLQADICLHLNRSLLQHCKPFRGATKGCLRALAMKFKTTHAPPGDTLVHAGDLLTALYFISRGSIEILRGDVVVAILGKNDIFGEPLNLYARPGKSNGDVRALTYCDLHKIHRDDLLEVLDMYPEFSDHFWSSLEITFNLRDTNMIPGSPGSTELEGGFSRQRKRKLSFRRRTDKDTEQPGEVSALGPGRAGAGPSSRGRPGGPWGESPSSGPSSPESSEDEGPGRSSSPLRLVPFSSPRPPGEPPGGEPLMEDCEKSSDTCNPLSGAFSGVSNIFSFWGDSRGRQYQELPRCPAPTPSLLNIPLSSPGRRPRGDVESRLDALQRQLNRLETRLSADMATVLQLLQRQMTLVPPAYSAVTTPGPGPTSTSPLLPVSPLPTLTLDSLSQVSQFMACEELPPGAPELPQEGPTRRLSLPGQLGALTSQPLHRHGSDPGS
KCNK3 block – human KCNK3 channel inhibition, primary screen | O14649 | CHO-KCNK3 thallium flux, FluxOR fluorescence; active compounds read low | B-score at 10 µM | 340,000 tested, 0.84% active;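 active = B-score under library mean minus 4 SD, starting fluorescence ratio at most library mean plus 5 SD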;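 also: more negative B-score means stronger inhibition of thallium flux through KCNK3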
Kir21 block – inhibitors of mouse Kir2.1 inward-rectifier potassium channel | B-score at 10 µM | HEK293-Kir2.1, FluxOR thallium flux fluorescence; active compounds read low | P35561 | AID 1672 | 310,000 tested, 0.85% active;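 active = fluorescence ratio B-score at or below minus 3 SD of library scores, with starting-brightness B-score within 2 SD, cut at about -4.2 in these data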;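 also: channel flux triggered by added potassium and thallium sulfate stimulus; B-score of peak minus minimum fluorescence over baseline after thallium stimulus; more negative B-score means stronger Kir2.1 block with less thallium influx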
KCNQ1 inh – inhibitors of human KCNQ1 potassium channel; B-score at 10 µM; CHO-K1 KCNQ1, FluxOR thallium flux fluorescence; active compounds read high; 310,000 tested, 1.3% active;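 active = compounds whose thallium flux B-score, printed positive for inhibition, exceeds three library SD while starting fluorescence stays within three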;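 also: channel opened by potassium depolarization with thallium stimulus after 20 min compound exposure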
KCNQ1 act – human KCNQ1 channel potentiation or activation. P51787. CHO-K1 KCNQ1, thallium flux FluxOR fluorescence; active compounds read high. 310,000 tested, 0.35% active. AID 2648. B-score at 10 µM;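 active = fluorescence ratio B-score, a plate-corrected score, at least three library SD, with initial intensity B-score within 5 SD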
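assay system = KCNQ1-transfected CHO-K1 cells | medium = assay buffer with matched DMSO | probe or stimulus = depolarizing K+/Tl+ stimulus, K2SO4 and Tl2SO4 each 12.5 mM in 5x stock | dosing = single dose | incubation = dye 90 min, compound 20 min, room temperature | detection = kinetic FluxOR fluorescence, 10 s baseline plus 110 s post-stimulus | evaluation = ratio B score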
KCNK9 block – inhibitors of human KCNK9 two-pore domain potassium channel; AID 488922; B-score at 10 µM; HEK293 KCNK9, FluxOR thallium flux fluorescence; active compounds read low; Q9NPC2; 310,000 tested, 1.2% active;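 active = ratio B-score over 3 SD below the library mean, with starting fluorescence within 5 SD of its mean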;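 also: negative B-score means less thallium flux so channel inhibition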
* = called active by the depositor; i = inactive; · = no result given.

SMILES	hERG rescue	KCNK3 block	Kir21 block	KCNQ1 inh	KCNQ1 act	KCNK9 block
CCCCN(CCCC)c1nc2ccccc2nc1C(C#N)C(=O)NCCCOC (stereo not drawn)	-19	i	-1.6	15*	i	i
CC(NS(=O)(=O)c1ccccc1)C(=O)Nc1ccc2c(c1)OCCO2 (stereo not drawn)	-4	i	0.69	i	i	i
Cn1nc(-c2ccc(Cl)cc2)c2cc(C(=O)N3CCN(c4ccccn4)CC3)sc21	-6	-13*	0.11	i	i	i
CCN1C(=O)/C(=C/N(C(C)=O)c2ccccc2)N(c2ccccc2)C1=S	-4	i	-4.5*	i	i	i
COc1ccc(C2(c3ccc(OC)cc3)NC(=O)N(CC(=O)Nc3ccc(OC(F)F)cc3)C2=O)cc1	-2	i	0.9	9*	i	i
COc1ccc(NC(=O)CSc2nc3[nH]ncc3c(=O)[nH]2)c(OC)c1	-17	i	-1.5	i	i	i
CCC(OC(=O)c1cc2sccc2n1C)C(=O)NCc1ccco1 (stereo not drawn)	1	i	2.9	i	i	i
Cc1ccc2ccc[n+](Cc3ccccc3)c2c1	-6	i	-0.62	i	i	i
Cc1ccc(C(=O)N2CCCc3ccccc32)c(F)c1F	-8	i	-0.4	i	i	i
COc1ccc(NC(=O)CN2CCOCC2)cc1	7.0*	i	1.8	i	i	i
Cc1cc(O)cc(C)c1NS(=O)(=O)c1ccc2ccccc2c1	-16	i	-6.6*	i	i	i
CN(C(=O)COc1ccccc1C(=O)NCCOc1ccccc1)c1ccccc1	-34	i	-7.5*	i	i	i
O=C(NC(=S)Nc1ccccc1N1CCCC1)c1ccco1	3	i	1.3	i	12*	i
Cc1ccc(C(OCC(O)CNC(CO)C(O)c2ccc([N+](=O)[O-])cc2)c2ccccc2)cc1 (stereo not drawn)	-17	i	-5.2*	i	i	i
CCCOc1cc(N(CC)CC)ccc1/C=C(/C#N)c1nc2ccc(C)cc2[nH]1	-18	i	-2.4	i	i	-11*
CN(C)Cc1ccccc1C(O)(c1ccccc1)c1ccccc1	-6	i	-4.7*	i	i	i
O=C(CSc1nc2ccc(Nc3nc(N4CCCC4)nc(N4CCCC4)n3)cc2s1)NCc1ccco1	-15	i	-2.1	8*	i	i
Cc1cccc(N/C(=N/S(=O)(=O)c2ccccc2)c2ccccc2)n1	-6	i	-0.01	i	i	i
CC(=O)C[C@H]1c2cc(C(F)(F)F)ccc2S(=O)(=O)N1Cc1ccccc1	-12	i	0.46	i	9*	i
O=C(O)CC1S/C(=N/N=C/c2ccccn2)NC1=O (stereo not drawn)	-3	i	2.4	i	i	i
CCn1ncc(Cl)c1C(=O)NC(=S)Nc1c(C)cc(C)cc1[N+](=O)[O-]	5.8*	i	-1.5	i	i	i
CCc1nonc1NC(=O)COc1ccc(Cl)c(C)c1	-9	i	-0.48	6*	i	i
Cc1ccc(NC(=O)COC(=O)CCC(=O)c2cccs2)c(C)c1	-11	i	0.33	i	i	i
COc1ccc(CCNc2ncnc3[nH]ncc23)cc1OC	-14	i	1.6	i	i	i
Cc1nn(Cc2ccc(C(=O)NC3CCCCC3)o2)c(C)c1Br	-16	i	-0.59	6*	i	i
SMILES	hERG rescue	KCNK3 block	Kir21 block	KCNQ1 inh	KCNQ1 act	KCNK9 block
O=C(NC(=S)Nc1ccc(N2CCCCC2)cc1)c1ccco1	5.6*	i	0.85	i	9*	i
CC(CC(=O)Nc1ccc(F)c([N+](=O)[O-])c1)c1ccccc1 (stereo not drawn)	-4	i	-0.49	6*	i	i
CCc1nnc(NC(=O)CSc2nnc(-c3ccccc3OC)n2-c2ccc(C)cc2)s1	-4	i	0	i	i	i
O=C(CSc1nncn1-c1cccnc1)N(c1ccccc1)c1ccccc1	-7	i	-1.3	i	i	i
COc1ccc(CC(=O)OCCc2cc3cc(OC)c(OC)cc3c(=O)o2)cc1	·	i	·	·	·	·
COc1cc(CNC(C)(C)CO)cc(Br)c1OCc1ccc(Cl)cc1	-21	i	-4.8*	i	i	i
COc1ccccc1N1CCN(C(=O)CSc2ncccc2-c2nc3ccccc3[nH]2)CC1	-16	i	0.39	i	i	i
CC(C)CCOP(=O)(c1ccccc1)c1ccccc1	-7	i	-1.3	i	i	-6.8*
CCOC(=O)C1CCN(Cc2nnc(-c3ccccc3C)o2)CC1	-3	i	1.6	i	i	i
CCOC(=O)c1sc(NC(=O)c2ccccc2C(=O)O)c(C(=O)OCC)c1C	-2	i	-0.08	i	8*	i
CCOc1ccc(-c2c(C(=O)N/N=C/c3cccc(Br)c3)nnn2-c2nonc2N)cc1	-7	i	-0.37	i	i	i
CC(=O)OCC(=O)C1(O)CCC2C3CC(C)C4=CC(=O)C=CC4(C)C3=CCC21C (stereo not drawn)	·	i	·	·	·	·
CNS(=O)(=O)c1ccc2c(c1)C(=O)c1cc(S(=O)(=O)NC)ccc1CC2	·	i	·	·	·	·
CCCNC(=O)c1c(O)c2cccc3c2n(c1=O)CCC3	-7	i	0.15	i	i	i
O=C(c1cc([N+](=O)[O-])ccc1Cl)N1CCN(c2ccccc2)CC1	-4	i	2	i	i	i
O=C(/C(N=Nc1cccc([N+](=O)[O-])c1)=C(/O)c1ccc(Br)cc1)C(F)(F)F	-16	·	-0.89	9*	i	-9.2*
O=C(CNc1cccc(C(F)(F)F)c1)Nc1cccc(S(=O)(=O)N2CCCC2)c1	·	-9.3*	·	·	·	·
O=c1[nH]c2ccccc2c(O)c1-c1ccccc1	-10	i	-0.5	i	i	i
O=Cc1ccc(Cl)c(Cl)c1	·	i	·	·	·	·
COc1ccc(C2CC(c3ccccc3)=NN2c2ccc(/C=N/NC(=O)c3ccncc3)cc2)cc1 (stereo not drawn)	-4	i	-0.57	6*	i	i
COc1ccc(CCNC(=O)CCSc2nc(-c3ccco3)cc(C(F)(F)F)n2)cc1OC	-4	i	-4.4*	i	i	i
